Key:
Format in all cases: functional
Enterococcus faecalis = test: Antibacterial activity against beta-lactamase positive Enterococcus faecalis
How it was run: (§1)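 MIC by CLSI broth microdilution for nonfastidious organisms, in cation-adjusted Mueller-Hinton broth incubated at 35°C.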

Enterococcus faecium = test: Antibacterial activity against VanA-resistant Enterococcus faecium
How it was run: (§2)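 Broth microdilution MIC per CLSI guidelines, incubated at 35°C. Cation-adjusted Mueller-Hinton broth for nonfastidious organisms and staphylococci. Streptococci tested in the same broth with 3% lysed horse blood. Anaerobes tested in supplemented Brucella broth inside an anaerobe chamber (5% CO2, 5% H2, 90% N2), read after 48 h. Strains were mainly recent clinical isolates with confirmed identity.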

Listeria monocytogenes = test: Antibacterial activity against Listeria monocytogenes
How it was run: (§3)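 Broth microdilution MIC following CLSI guidelines, in cation-adjusted Mueller-Hinton broth containing 3% lysed horse blood, incubated at 35°C. Clinical isolates with identity confirmed. Reported as MIC range, MIC50 and MIC90.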

Haemophilus influenzae = test: Antibacterial activity against beta-lactamase positive Haemophilus influenzae
How it was run: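 Broth microdilution MIC following CLSI guidelines, in Haemophilus test medium at 35°C.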

Moraxella catarrhalis = test: Antibacterial activity against beta-lactamase negative Moraxella catarrhalis
Neisseria gonorrhoeae = test: Antibacterial activity against Neisseria gonorrhoeae
How it was run: (§4)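 MIC by broth microdilution in gonococcal broth, incubated at 35°C in 5% CO2. Reported as MIC range, MIC50 and MIC90.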

Klebsiella aerogenes = test: Antibacterial activity against Enterobacter aerogenes
How it was run: (§5)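 Broth microdilution MIC following CLSI guidelines, in cation-adjusted Mueller-Hinton broth, incubated at 35°C. Recent clinical isolates and reference strains, with identity confirmed by automated and standard microbiological methods. Results reported as MIC range, MIC50 and MIC90.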

Enterobacter cloacae = test: Antibacterial activity against Enterobacter cloacae; how it was run: as §5
Klebsiella oxytoca = test: Antibacterial activity against Klebsiella oxytoca; how it was run: as §5
Klebsiella pneumoniae = test: Antibacterial activity against beta-lactamase positive Klebsiella pneumoniae; how it was run: as §1
Morganella morganii = test: Antibacterial activity against Morganella morganii; how it was run: as §5
Proteus mirabilis = test: Antibacterial activity against Proteus mirabilis; how it was run: as §5
Proteus vulgaris = test: Antibacterial activity against Proteus vulgaris; how it was run: as §5
Shigella dysenteriae = test: Antibacterial activity against Shigella dysenteriae
Shigella flexneri = test: Antibacterial activity against Shigella flexneri; how it was run: as §5
[1] = test system: Peptoniphilus asaccharolyticus; test: Antibacterial activity against Peptostreptococcus asaccharolyticus
How it was run: (§6)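 Anaerobic broth microdilution MIC following CLSI guidelines, in supplemented Brucella broth. Run in an anaerobe chamber under 5% CO2, 5% H2 and 90% N2 at 35°C, and read after 48 h. Reported as MIC range, MIC50 and MIC90.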

[2] = test system: Fusobacterium necrophorum; test: Antibacterial activity against Fusobacterium necrophorum; how it was run: as §6
Bacteroides ovatus = test: Antibacterial activity against Bacteroides ovatus; how it was run: as §6
Staphylococcus aureus [3] = test: Antibacterial activity against oxacillin-susceptible Staphylococcus aureus; how it was run: as §1
Staphylococcus aureus [4] = test: Antibacterial activity against oxacillin and levofloxacin-resistant Staphylococcus aureus; how it was run: as §2
[5] = test system: Staphylococcus epidermidis; test: Antibacterial activity against oxacillin-susceptible Staphylococcus epidermidis; how it was run: as §1
[6] = test system: Staphylococcus saprophyticus; test: Antibacterial activity against Staphylococcus saprophyticus; how it was run: as §5
Streptococcus agalactiae = test: Antibacterial activity against Streptococcus agalactiae; how it was run: as §3
Streptococcus pneumoniae [7] = test: Antibacterial activity against penicillin-intermediate resistant Streptococcus pneumoniae; how it was run: as §2
Streptococcus pneumoniae [8] = test: Antibacterial activity against penicillin-resistant Streptococcus pneumoniae; how it was run: as §2
Anaerococcus prevotii = test: Antibacterial activity against Peptostreptococcus prevotii; how it was run: as §6
Prevotella buccae = test: Antibacterial activity against Prevotella buccae; settings: Segatella buccae; how it was run: as §6
Prevotella corporis = test: Antibacterial activity against Prevotella corporis; how it was run: as §6
Hoylesella oralis = test: Antibacterial activity against Prevotella oralis; how it was run: as §6
Cutibacterium acnes = test: Antibacterial activity against Propionibacterium acnes
Neisseria meningitidis = test: Antibacterial activity against Neisseria meningitidis; how it was run: as §4
Streptococcus salivarius = test: Antibacterial activity against Streptococcus salivarius
How it was run: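 Broth microdilution MIC following CLSI guidelines, in cation-adjusted Mueller-Hinton broth with 3% lysed horse blood. Plates incubated at 35°C. Clinical isolates and reference strains, with identity confirmed by standard microbiological methods.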

Staphylococcus aureus [9] = test: Antibacterial efficacy against ciprofloxacin and methicillin-resistant Staphylococcus aureus SA2017 infected orally dosed CD1 mouse model
How it was run: (§7)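 Sepsis model in female CD1 mice (6–8 weeks, 18–22 g). Lethal i.p. challenge (0.5 ml) at ≥100 median lethal doses. Streptococci were given in Todd-Hewitt broth; other organisms were given with 20% hog gastric mucin. A single oral gavage dose (0.5 ml, in 0.5% methylcellulose) was given at the time of challenge. The PD50 (mg/kg) was calculated by probit analysis.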

Staphylococcus aureus [10] = test: Antibacterial efficacy against methicillin-resistant Staphylococcus aureus SA1417 infected orally dosed CD1 mouse model; how it was run: as §7
Streptococcus pneumoniae [11] = test: Antibacterial efficacy against Streptococcus pneumoniae SVI infected orally dosed CD1 mouse model; settings: po, read-out: PD50; how it was run: as §7
Streptococcus pyogenes = test: Antibacterial efficacy against Streptococcus pyogenes C203 infected orally dosed CD1 mouse model; settings: C203, po; how it was run: as §7
Streptococcus pneumoniae [12] = test: Antibacterial activity against Streptococcus pneumoniae SVI infected once daily orally dosed CD1 mouse; settings: po, read-out: PD50
How it was run: (§8)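 Pneumonia model in CD1 mice (n = 8), anaesthetised with ketamine i.p. Intranasal instillation of 50 μl of broth culture (10^8–10^9 CFU/ml, OD600 0.70), confirmed by plate counts. Oral therapy began 24 h post-challenge. Dosing was either once daily for 1 day or twice daily for 3 days. The result was given as the PD50 (mg/kg).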

Streptococcus pneumoniae [13] = test: Antibacterial activity against quinolone-resistant Streptococcus pneumoniae SP4333 infected twice daily orally dosed CD1 mouse; settings: po, read-out: PD50; how it was run: as §8
[14] = test system: Parabacteroides distasonis; test: Antimicrobial activity against Bacteroides distasonis
How it was run: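 Anaerobic broth microdilution MIC following CLSI guidelines, in supplemented Brucella broth. Incubated at 35°C in a chamber under 5% CO2, 5% H2 and 90% N2. Read after 48 h.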

C[C@H]1COc2c(N3CCN(C)CC3)c(F)cc3c(=O)c(C(=O)O)cn1c23.C[C@H]1COc2c(N3CCN(C)CC3)c(F)cc3c(=O)c(C(=O)O)cn1c23.O [LEVOFLOXACIN]
0.008 µg/mL: MIC50 (Haemophilus influenzae) | MIC50 (Neisseria gonorrhoeae) | MIC90 (Neisseria gonorrhoeae) | MIC50 (Neisseria meningitidis) | MIC90 (Neisseria meningitidis)
8 µg/mL: MIC50 (Bacteroides ovatus) | MIC (Staphylococcus aureus [9]) | MIC50 [14]
2 µg/mL: MIC90 (Klebsiella oxytoca) | MIC90 (Proteus mirabilis) | MIC90 (Prevotella buccae) | MIC90 (Prevotella corporis) | MIC90 (Hoylesella oralis) | MIC50 (Cutibacterium acnes)
69 mg/kg: ED50 (Streptococcus pneumoniae [11]) | ED50 (Streptococcus pneumoniae [12])
64 µg/mL: MIC50 (Enterococcus faecium) | MIC90 (Enterococcus faecium) | MIC90 (Staphylococcus aureus [4]) | MIC90 (Cutibacterium acnes)
1 µg/mL: MIC50 (Listeria monocytogenes) | MIC90 (Listeria monocytogenes) | MIC50 (Klebsiella aerogenes) | MIC90 (Enterobacter cloacae) | MIC50 (Streptococcus agalactiae) | MIC90 (Streptococcus agalactiae) | MIC50 (Streptococcus pneumoniae [7]) | MIC90 (Streptococcus pneumoniae [7]) | MIC90 (Streptococcus pneumoniae [8]) | MIC50 (Prevotella buccae) | MIC50 (Prevotella corporis) | MIC50 (Hoylesella oralis) | MIC50 (Streptococcus salivarius) | MIC90 (Streptococcus salivarius)
17.7 mg/kg: ED50 (Streptococcus pyogenes; read-out: PD50)
0.015 µg/mL: MIC90 (Haemophilus influenzae)
> 200 mg/kg: ED50 (Streptococcus pneumoniae [13])
0.25 µg/mL: MIC50 (Staphylococcus aureus [3]) | MIC90 (Staphylococcus aureus [3]) | MIC [5] | MIC50 [6] | MIC (Staphylococcus aureus [10])
0.125 µg/mL: MIC50 (Morganella morganii) | MIC50 (Proteus mirabilis) | MIC [1] | MIC (Anaerococcus prevotii)
32 µg/mL: MIC90 (Klebsiella aerogenes) | MIC90 (Klebsiella pneumoniae) | MIC90 (Bacteroides ovatus) | MIC50 (Staphylococcus aureus [4]) | MIC90 [14]
0.03 µg/mL: MIC50 (Moraxella catarrhalis) | MIC (Proteus vulgaris) | MIC50 (Shigella dysenteriae) | MIC50 (Shigella flexneri) | MIC [2]
16 µg/mL: MIC90 (Morganella morganii)
0.06 µg/mL: MIC90 (Moraxella catarrhalis) | MIC50 (Enterobacter cloacae) | MIC50 (Klebsiella oxytoca) | MIC90 (Shigella dysenteriae) | MIC90 (Shigella flexneri)
0.5 µg/mL: MIC (Enterococcus faecalis) | MIC50 (Klebsiella pneumoniae) | MIC90 [6] | MIC50 (Streptococcus pneumoniae [8]) | MIC (Streptococcus pyogenes)

From ChEMBL document CHEMBL1147105, “In vitro and in vivo activities of PD 0305970 and PD 0326448, new bacterial gyrase/topoisomerase inhibitors with potent antibacterial activities versus multidrug-resistant gram-positive and fastidious organism groups” (2007)
